pIC50: −log10 of the molar value.
Key:
PBMC = assay: Inhibition of TNF-alpha release from LPS-stimulated human mononuclear cells; assay type: functional, cell-based
Phosphodiesterase 4 [1] = molecular target: T1, Phosphodiesterase 4 (Homo sapiens, UniProt P27815+Q08499+Q07343+Q08493); assay: Binding affinity at Phosphodiesterase 4 by measuring displacement of (+/-)-[3H]- Rolipram to guinea pig brain membranes.; assay type: tissue-based, Cavia porcellus; details: target entry is the homologue from another species
Outline: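 Guinea pig brain membranes (amount equal to 500 μg brain tissue per sample) incubated with 2 nM (±)-[3H]rolipram (24.7 Ci/mmol).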

[2] = Inhibition of tumor necrosis factor alpha (TNF-alpha) release in murine endotoxemia model after peroral administration at 30 mg/kg.; assay type: organism-based; design: dose 30 mg/kg
Phosphodiesterase 4 [3] = molecular target: T1, Phosphodiesterase 4; assay: Concentration to inhibit 50% of Phosphodiesterase 4 (PDE-4) from guinea pig macrophages; assay type: protein assay, Cavia porcellus; details: target entry is the homologue from another species
Outline: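 Enzyme source: homogenate of guinea pig peritoneal macrophages, Percoll-purified and adherence-selected, from Dunkin Hartley animals pretreated with horse serum. Two-step radioisotopic hydrolysis assay with 1 μM cAMP substrate in 20 mM Tris-HCl pH 8.0, 10 mM MgCl2, 4 mM 2-mercaptoethanol, 0.2 mM EGTA, 0.05 mg/mL BSA.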

Canis familiaris [4] = assay: Emetic effect in dogs at 0.2 mg/kg intravenous dose, 2 of 2 animals affected; assay type: functional, Canis lupus familiaris
Outline: (§1)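 Male and female beagles, 1–2 years old, 8–10 kg, food withheld the morning of testing. Compound in 100% DMSO given as a slow iv bolus into the cephalic vein over 30 s at 0.03 mL/kg. Dogs observed for up to 2 h or until emesis occurred. Usually 4 dogs (2 male, 2 female) per test.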

Canis familiaris [5] = assay: Emetic effect in dogs at 0.01 mg/kg intravenous dose, 1 of 2 animals affected; assay type: functional, Canis lupus familiaris; outline: as §1
[6] = (§2) Inhibition of tumor necrosis factor alpha (TNF-alpha) release in murine endotoxemia model after peroral administration
Outline: (§3)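 Male Balb/c mice, 20–25 g, dosed orally in 0.25% methylcellulose/0.2% Tween-20 in water 4 h before ip challenge with E. coli 055:B5 LPS at 30 μg/mouse. Serum TNF-α measured by ELISA. ED50 taken from dose–response curves, n = 6 mice/group.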

Canis familiaris [7] = assay: Emetic effect in dogs at 0.03 mg/kg intravenous dose, 2 of 2 animals affected; assay type: functional, Canis lupus familiaris; outline: as §1
[8] = Inhibition of tumor necrosis factor alpha (TNF-alpha) release in murine endotoxemia model; outline: as §3
Canis familiaris [9] = assay: Emetic effect in dogs at 1 mg/kg intravenous dose, 0 of 4 animals affected; assay type: functional, Canis lupus familiaris; outline: as §1
Canis familiaris [10] = assay: Emetic effect in dogs at 0.7 mg/kg intravenous dose, 0 of 4 animals affected; assay type: functional, Canis lupus familiaris; outline: as §1
Canis familiaris [11] = assay: Emetic effect in dogs at 3 mg/kg intravenous dose, 0 of 4 animals affected; assay type: functional, Canis lupus familiaris
[12] = as §2; remark: listed apart in the source
Outline: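 Male Balb/c mice, 20–25 g, were dosed orally in 0.25% methylcellulose/0.2% Tween-20 in water 4 h before an ip challenge with E. coli 055:B5 LPS at 30 μg/mouse. ED50 was taken from dose–response curves, n = 6 animals/group.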

Ki (Phosphodiesterase 4 [1])	IC50 (Phosphodiesterase 4 [3])	SMILES	other results
10 nM	30 nM	COc1ccc(C2(Cc3ccncc3)C(=O)c3ccccc3C2=O)cc1OC1CCCC1	pIC50 (PBMC): 6.70; inhibition [2]: 0%
60 nM	30 nM	COc1ccc(C2(Cc3ccncc3)C(=O)c3ccc(OC4CCN(C)CC4)cc3C2=O)cc1OC1CCCC1 (stereo unspecified)	
45 nM	100 nM	COc1ccc(C2(Cc3ccncc3)C(=O)c3ccc(O)cc3C2=O)cc1OC1CCCC1 (stereo unspecified)	
20 nM	50 nM	COc1ccc(C2(Cc3ccncc3)C(=O)c3ccc(OCC(=O)O)cc3C2=O)cc1OC1CCCC1 (stereo unspecified)	
20 nM	12 nM	CCOc1ccc2c(c1)C(=O)C(Cc1ccncc1)(c1ccc(OC)c(OC3CCCC3)c1)C2=O (stereo unspecified)	
20 nM	4 nM	COc1ccc(C2(Cc3ccncc3)C(=O)c3ccc(OCc4ccccc4)cc3C2=O)cc1OC1CCCC1 (single isomer, unassigned; (+)) [listing 1 of 2 here]	pIC50 (PBMC): 6.70; Ratio (Canis familiaris [10]): 0; Ratio (Canis familiaris [11]): 0
20 nM	30 nM	COc1ccc(C2(Cc3ccncc3)C(=O)c3ccc(OCc4ccccc4)cc3C2=O)cc1OC1CCCC1 (stereo in doubt; (+)-18)	

Second part, the compound before the results:

SMILES	Ki (Phosphodiesterase 4 [1])	IC50 (Phosphodiesterase 4 [3])	other results
COc1ccc(C2(Cc3c(Cl)cncc3Cl)C(=O)c3ccccc3C2=O)cc1OC1CCCC1	1700 nM	3000 nM	
COc1ccc(C2(Cc3ccc(O)cc3)C(=O)c3ccccc3C2=O)cc1OC1CCCC1	260 nM	70 nM	
COc1ccc(C2(Cc3ccccc3)C(=O)c3ccccc3C2=O)cc1OC1CCCC1	2300 nM	500 nM	
COc1ccc(C2(Cc3ccncc3)C(=O)c3ccc(OCc4ccccc4)cc3C2=O)cc1OC1CCCC1 (stereo in doubt; (+)-17)	20 nM	6 nM	
COc1ccc(C2CNC(=O)C2)cc1OC1CCCC1 (stereo unspecified) [ROLIPRAM]			pIC50 (PBMC): 6.30; Ratio (Canis familiaris [4]): 2; Ratio (Canis familiaris [5]): 1; ED50 [6]: 8 mg/kg; Ratio (Canis familiaris [7]): 2
COc1ccc(C2(Cc3ccncc3)C(=O)c3ccc(OCc4ccncc4)cc3C2=O)cc1OC1CCCC1 (stereo unspecified)	30 nM	14 nM	
COc1ccc(C2(Cc3ccncc3)C(O)c3ccccc3C2O)cc1OC1CCCC1 (stereo unspecified)	> 10000 nM	> 10000 nM	
COc1ccc([C@H](Cc2ccncc2)c2ccccc2)cc1OC1CCCC1 [CDP840]			ED50 [8]: 25 mg/kg; Ratio (Canis familiaris [9]): 0
COc1ccc(C2(Cc3cc[n+]([O-])cc3)C(=O)c3ccccc3C2=O)cc1OC1CCCC1	20 nM	50 nM	
COc1ccc(C2C(=O)c3ccccc3C2=O)cc1OC1CCCC1	> 10000 nM	> 10000 nM	
COc1ccc(C2(Cc3ccncc3)Cc3cc(OCc4ccccc4)ccc3C2=O)cc1OC1CCCC1 (stereo unspecified)	60 nM	20 nM	
COc1ccc(C2(Cc3ccncc3)C(=O)c3ccc(OCc4ccccc4)cc3C2=O)cc1OC1CCCC1 (single isomer, unassigned; (+)) [listing 2 of 2 here]			inhibition [2]: 40%
COc1ccc(C2(Cc3ccncc3)C(=O)c3ccc(OC(=O)N4CCC(N5CCCCC5)CC4)cc3C2=O)cc1OC1CCCC1 (stereo unspecified)	20 nM	30 nM	ED50 [12]: 15 mg/kg; Ratio (Canis familiaris [11]): 0
COc1ccc(C2(Cc3ccncc3)Cc3ccccc3C2)cc1OC1CCCC1	1600 nM	750 nM	

From ChEMBL document CHEMBL1131151, “Novel cyclic compounds as potent phosphodiesterase 4 inhibitors” (J Med Chem, 1998)
